ChEMBL document CHEMBL4706706, “Structure-activity relationship and mechanistic studies for a series of cinnamyl hydroxamate histone deacetylase inhibitors” (Bioorg Med Chem, 2021)
Calls of active or inactive are those of the source. The rule behind the calls is not given here.

Key:
[1] = Selectivity ratio of IC50 for human HCT-116 cells to IC50 for human Jurkat cells; assay type: functional
[2] = Selectivity index, ratio of IC50 for human HS5 cells to IC50 for human Jurkat cells
Jurkat [3] = assay: Effect on phosphoserine expression in human Jurkat cells at IC50 measured after 48 hrs by Western blot analysis; assay type: functional, cell-based
Jurkat [4] = assay: Induction of apoptosis in human Jurkat cells assessed as viable cells at 0.5 times IC50 measured after 48 hrs by Annexin V-FITC/7AAD staining based flow cytometry (reference value: 85.2%); assay type: functional
[5] = Selectivity ratio of IC50 for human HCT-116 cells to IC50 for human NAMALVA cells; assay type: functional
[6] = molecular target: T1, Protein deacetylase HDAC6 (Homo sapiens) (UniProt Q9UBN7); assay: Inhibition of HDAC6 in human NAMALVA cells assessed as increase in acetylated alpha-tubulin expression at IC50 measured after 48 hrs by Western blot analysis; assay type: cell-based
T1 sequence (whole entry): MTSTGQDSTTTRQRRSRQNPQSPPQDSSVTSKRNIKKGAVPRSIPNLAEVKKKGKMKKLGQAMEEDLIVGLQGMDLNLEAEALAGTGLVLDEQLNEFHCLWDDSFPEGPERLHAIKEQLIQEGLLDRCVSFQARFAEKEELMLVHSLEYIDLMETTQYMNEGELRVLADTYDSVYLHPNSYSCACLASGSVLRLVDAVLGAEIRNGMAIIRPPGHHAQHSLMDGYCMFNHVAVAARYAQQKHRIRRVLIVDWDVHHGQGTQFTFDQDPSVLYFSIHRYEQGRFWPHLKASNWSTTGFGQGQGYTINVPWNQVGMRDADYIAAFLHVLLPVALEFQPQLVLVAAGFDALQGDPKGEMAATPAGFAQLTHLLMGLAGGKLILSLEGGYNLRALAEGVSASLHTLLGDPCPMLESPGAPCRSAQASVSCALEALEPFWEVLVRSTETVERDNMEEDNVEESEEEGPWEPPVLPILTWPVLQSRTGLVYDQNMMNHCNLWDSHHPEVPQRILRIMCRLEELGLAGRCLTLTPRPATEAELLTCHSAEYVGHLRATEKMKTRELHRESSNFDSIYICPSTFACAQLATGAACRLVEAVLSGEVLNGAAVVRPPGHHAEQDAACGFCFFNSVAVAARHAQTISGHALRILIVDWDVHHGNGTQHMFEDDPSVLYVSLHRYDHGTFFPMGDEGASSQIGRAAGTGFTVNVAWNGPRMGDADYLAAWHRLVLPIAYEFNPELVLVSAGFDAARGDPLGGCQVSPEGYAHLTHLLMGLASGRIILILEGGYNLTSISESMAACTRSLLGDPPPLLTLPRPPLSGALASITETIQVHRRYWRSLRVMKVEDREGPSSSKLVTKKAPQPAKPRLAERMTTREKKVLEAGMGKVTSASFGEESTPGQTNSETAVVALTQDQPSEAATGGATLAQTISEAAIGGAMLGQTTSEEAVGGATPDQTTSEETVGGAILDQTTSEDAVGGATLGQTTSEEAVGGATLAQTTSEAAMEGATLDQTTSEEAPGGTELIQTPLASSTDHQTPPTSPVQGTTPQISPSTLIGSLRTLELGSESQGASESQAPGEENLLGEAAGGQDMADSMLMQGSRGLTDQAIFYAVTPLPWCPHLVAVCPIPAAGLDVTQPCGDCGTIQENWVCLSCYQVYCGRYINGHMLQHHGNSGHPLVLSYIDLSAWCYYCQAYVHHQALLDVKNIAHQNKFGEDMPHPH

Jurkat [7] = assay: Effect on phosphotyrosine expression in human Jurkat cells at IC50 measured after 48 hrs by Western blot analysis; assay type: functional, cell-based
Jurkat [8] = assay: Cytotoxicity against human Jurkat cells assessed as reduction in cell viability MTT assay; assay type: functional, cell-based; conditions: time 24-72 hrs, TDE = time-dependent effect
Summary of the method: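 Jurkat cells (2 × 10^4/well) in RPMI with 10% FBS and 1% penicillin–streptomycin, exposed 24, 48 and 72 h to compound (0.0032–50 μM); 1% DMSO as negative control. MTT at 0.5 mg/mL final for 3 h, formazan dissolved in 0.1 N HCl/isopropanol. IC50 with 95% confidence intervals from sigmoidal nonlinear regression; mean ± SEM.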

Jurkat [9] = assay: Cytotoxicity against human Jurkat cells assessed as reduction in cell proliferation at IC50 measured after 48 hrs by Ki-67 staining based fluorescence assay; assay type: functional
Summary of the method: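 Ki-67 stained per kit instructions; mean fluorescence intensity by flow cytometry, normalized to untreated cells; at least three independent experiments, ANOVA with Bonferroni post-test.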

HCT-116 = assay: Cytotoxicity against human HCT-116 cells assessed as reduction in cell viability measured after 72 hrs by MTT assay; assay type: functional, cell-based; conditions: HCT-116, 72 h
Jurkat [10] = assay: Induction of apoptosis in human Jurkat cells assessed as late apoptotic cells at 0.5 times IC50 measured after 48 hrs by Annexin V-FITC/7AAD staining based flow cytometry (reference value: 6.77%); assay type: functional
Jurkat [11] = assay: Induction of apoptosis in human Jurkat cells assessed as necrotic cells at 0.5 times IC50 measured after 48 hrs by Annexin V-FITC/7AAD staining based flow cytometry (reference value: 0.23%); assay type: functional
NAMALVA [12] = assay: Induction of apoptosis in human NAMALVA cells assessed as necrotic cells at 0.5 times IC50 measured after 48 hrs by Annexin V-FITC/7AAD staining based flow cytometry (reference value: 1.05%); assay type: functional
MCF7 = assay: Cytotoxicity against human MCF7 cells assessed as reduction in cell viability measured after 72 hrs by MTT assay; assay type: functional, cell-based; conditions: MCF7, 72 h
NAMALVA [13] = assay: Effect on phosphotyrosine expression in human NAMALVA cells at IC50 measured after 48 hrs by Western blot analysis; assay type: functional, cell-based
Jurkat [14] = assay: Cytotoxicity against human Jurkat cells assessed as reduction in cell viability measured after 48 hrs MTT assay; assay type: functional, cell-based
Jurkat [15] = assay: Cytotoxicity against human Jurkat cells assessed as reduction in cell viability measured after 24 hrs MTT assay; assay type: functional, cell-based
[16] = molecular target: T2, Histone deacetylase (Homo sapiens) (UniProt Q13547+O15379+Q9UBN7+Q92769+Q9UQL6+Q8WUI4+Q9BY41+Q96DB2+P56524+Q9UKV0+Q969S8); assay: Inhibition of HDAC in human Jurkat cells assessed as increase in gammaH2AX expression at IC50 measured after 48 hrs by Western blot analysis; assay type: cell-based
Jurkat [17] = assay: Cytotoxicity against human Jurkat cells assessed as reduction in cell viability measured after 72 hrs by MTT assay; assay type: functional, cell-based
NAMALVA [18] = assay: Induction of apoptosis in human NAMALVA cells assessed as late apoptotic cells at 0.5 times IC50 measured after 48 hrs by Annexin V-FITC/7AAD staining based flow cytometry (reference value: 3.52%); assay type: functional
Jurkat [19] = assay: Induction of apoptosis in human Jurkat cells assessed as early apoptotic cells at 0.5 times IC50 measured after 48 hrs by Annexin V-FITC/7AAD staining based flow cytometry (reference value: 6.05%); assay type: functional
[20] = Cytotoxicity against human HS5 cells assessed as reduction in cell viability measured after 72 hrs by MTT assay; assay type: ADME, cell-based; conditions: HS5, 72 h
NAMALVA [21] = assay: Induction of apoptosis in human NAMALVA cells assessed as viable cells at 0.5 times IC50 measured after 48 hrs by Annexin V-FITC/7AAD staining based flow cytometry (reference value: 90.4%); assay type: functional
[22] = molecular target: T1, Protein deacetylase HDAC6 (Homo sapiens); assay: Inhibition of HDAC6 in human Jurkat cells assessed as increase in acetylated alpha-tubulin expression at IC50 measured after 48 hrs by Western blot analysis; assay type: cell-based
[23] = Selectivity index, ratio of IC50 for human HS5 cells to IC50 for human NAMALVA cells
NAMALVA [24] = assay: Effect on phosphoserine expression in human NAMALVA cells at IC50 measured after 48 hrs by Western blot analysis; assay type: functional, cell-based
NAMALVA [25] = assay: Cytotoxicity against human NAMALVA cells assessed as reduction in cell viability measured after 72 hrs by MTT assay; assay type: functional, cell-based
NAMALVA [26] = assay: Induction of apoptosis in human NAMALVA cells assessed as early apoptotic cells at 0.5 times IC50 measured after 48 hrs by Annexin V-FITC/7AAD staining based flow cytometry (reference value: 5.07%); assay type: functional
[27] = molecular target: T2, Histone deacetylase (Homo sapiens); assay: Inhibition of HDAC in human NAMALVA cells assessed as increase in gammaH2AX expression at IC50 measured after 48 hrs by Western blot analysis; assay type: cell-based
[28] = molecular target: T3, Protein deacetylase HDAC6 (Homo sapiens, UniProt Q9UBN7); assay: Inhibition of recombinant human full-length N-terminal GST-tagged HDAC6 (1 to 1215 residues) expressed in baculovirus infected Sf9 insect cells using RHKK(Ac)AMC as substrate preincubated for 5 to 10 mins followed by substrate addition and measured after 2 hrs by fluorescence assay
T3 sequence (Q9UBN7 whole entry): T1 sequence (whole entry)

[29] = molecular target: T2, Histone deacetylase (Homo sapiens); assay: Inhibition of HDAC in human HeLa cell nuclear extracts at 100 uM relative to control; assay type: subcellular; conditions: Nucleus
Summary of the method: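 Total HDAC activity measured with HeLa nuclear extract as enzyme source; single dose of 100 µM run in duplicate.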

For `COc1ccc(NC(=O)Nc2ccc(/C=C/C(=O)NO)cc2)cc1`, the “Ratio IC50” value [1] was 108, the “Ratio IC50” value [2] was 27 and the inhibition (Jurkat [3]) was “inactive”. For the same molecule, the Activity (Jurkat [4]) was 82.2%, the “Ratio IC50” value [5] was 26 and the inhibition [6] was “Active”. The inhibition (Jurkat [7]) was “inactive”, the Activity (Jurkat [8]) was “Tde” and the Activity (Jurkat [9]) was “Active”. The IC50 (HCT-116) was 11900 nM, the Activity (Jurkat [10]) was 7.77% and the Activity (Jurkat [11]) was 0.39%. The Activity (NAMALVA [12]) was 1.46%, the IC50 (MCF7) was > 50000 nM and the inhibition (NAMALVA [13]) was “inactive”. For the same molecule, the IC50 (Jurkat [14]) was 700 nM, the IC50 (Jurkat [15]) was 1800 nM and the inhibition [16] was “Active”. For the same molecule, the IC50 (Jurkat [17]) was 110 nM, the Activity (NAMALVA [18]) was 5.42% and the Activity (Jurkat [19]) was 9.66%. The IC50 [20] was 3000 nM, the Activity (NAMALVA [21]) was 82.9% and the inhibition [22] was “Active”. For the same molecule, the “Ratio IC50” value [23] was 7, the inhibition (NAMALVA [24]) was “inactive” and the IC50 (NAMALVA [25]) was 460 nM. The Activity (NAMALVA [26]) was 10.2% and the inhibition [27] was “Active”.

For `O=C(Nc1ccc(C(=O)NO)cc1)Nc1ccc([N+](=O)[O-])cc1`, the IC50 (HCT-116) was 28400 nM, the IC50 (MCF7) was > 50000 nM and the IC50 (Jurkat [17]) was 12600 nM. The IC50 (NAMALVA [25]) was 13200 nM.

For `O=C(CCc1ccc(NC(=O)Nc2ccccc2)cc1)NO`, the IC50 (HCT-116) was 16200 nM, the IC50 (MCF7) was > 50000 nM and the IC50 (Jurkat [17]) was 1590 nM. For the same molecule, the IC50 (NAMALVA [25]) was 780 nM.

With `O=C(Nc1ccccc1)Nc1ccc(C(=O)NO)cc1` the IC50 (HCT-116) was 14700 nM, the IC50 (MCF7) was > 50000 nM and the IC50 (Jurkat [17]) was 2500 nM. For the same molecule, the IC50 (NAMALVA [25]) was 530 nM.

In the case of `O=C(/C=C/c1ccc(NC(=O)Nc2ccc(Cl)cc2)cc1)NO`, the inhibition (Jurkat [3]) is reported as “inactive”, the Activity (Jurkat [4]) is reported as 88.4% and the inhibition [6] is reported as “Active”. For the same molecule, the inhibition (Jurkat [7]) was “inactive”, the Activity (Jurkat [8]) was “Tde” and the Activity (Jurkat [9]) was “Active”. The IC50 (HCT-116) was 29900 nM, the Activity (Jurkat [10]) was 4.28% and the Activity (Jurkat [11]) was 0.28%. For the same molecule, the IC50 [28] was 8.1 nM, the Activity (NAMALVA [12]) was 0.68% and the IC50 (MCF7) was > 50000 nM. The inhibition (NAMALVA [13]) was “inactive”, the IC50 (Jurkat [14]) was 600 nM and the IC50 (Jurkat [15]) was 2600 nM. The inhibition [29] was 93%, the inhibition [16] was “Active” and the IC50 (Jurkat [17]) was 40 nM. For the same molecule, the Activity (NAMALVA [18]) was 8.85%, the Activity (Jurkat [19]) was 7.92% and the IC50 [20] was 1700 nM. The Activity (NAMALVA [21]) was 72.5%, the inhibition [22] was “Active” and the inhibition (NAMALVA [24]) was “inactive”. The IC50 (NAMALVA [25]) was 200 nM, the Activity (NAMALVA [26]) was 17.9% and the inhibition [27] was “Active”.
